# Screening data: PubChem, several laboratories
# Cl transport mod – modulators of human KCC2 chloride dependent transport | AID 1456 | 190,000 compounds, 2.2% hits | Q9H2X9 | B-score of Tl+ flux slope (higher = more flux/activation; lower = inhibition) at 10 µM | KCC2 cells, thallium flux FluoZin-2 fluorescence;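 active = thallium flux slope and its plate-corrected score both differing from the plate sample mean at a set confidence after two filtering rounds, in either direction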;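 also: slope of fluorescence scaled to starting intensity during 10 to 20 s after thallium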
# Target sequence (Q9H2X9 whole entry, looked up): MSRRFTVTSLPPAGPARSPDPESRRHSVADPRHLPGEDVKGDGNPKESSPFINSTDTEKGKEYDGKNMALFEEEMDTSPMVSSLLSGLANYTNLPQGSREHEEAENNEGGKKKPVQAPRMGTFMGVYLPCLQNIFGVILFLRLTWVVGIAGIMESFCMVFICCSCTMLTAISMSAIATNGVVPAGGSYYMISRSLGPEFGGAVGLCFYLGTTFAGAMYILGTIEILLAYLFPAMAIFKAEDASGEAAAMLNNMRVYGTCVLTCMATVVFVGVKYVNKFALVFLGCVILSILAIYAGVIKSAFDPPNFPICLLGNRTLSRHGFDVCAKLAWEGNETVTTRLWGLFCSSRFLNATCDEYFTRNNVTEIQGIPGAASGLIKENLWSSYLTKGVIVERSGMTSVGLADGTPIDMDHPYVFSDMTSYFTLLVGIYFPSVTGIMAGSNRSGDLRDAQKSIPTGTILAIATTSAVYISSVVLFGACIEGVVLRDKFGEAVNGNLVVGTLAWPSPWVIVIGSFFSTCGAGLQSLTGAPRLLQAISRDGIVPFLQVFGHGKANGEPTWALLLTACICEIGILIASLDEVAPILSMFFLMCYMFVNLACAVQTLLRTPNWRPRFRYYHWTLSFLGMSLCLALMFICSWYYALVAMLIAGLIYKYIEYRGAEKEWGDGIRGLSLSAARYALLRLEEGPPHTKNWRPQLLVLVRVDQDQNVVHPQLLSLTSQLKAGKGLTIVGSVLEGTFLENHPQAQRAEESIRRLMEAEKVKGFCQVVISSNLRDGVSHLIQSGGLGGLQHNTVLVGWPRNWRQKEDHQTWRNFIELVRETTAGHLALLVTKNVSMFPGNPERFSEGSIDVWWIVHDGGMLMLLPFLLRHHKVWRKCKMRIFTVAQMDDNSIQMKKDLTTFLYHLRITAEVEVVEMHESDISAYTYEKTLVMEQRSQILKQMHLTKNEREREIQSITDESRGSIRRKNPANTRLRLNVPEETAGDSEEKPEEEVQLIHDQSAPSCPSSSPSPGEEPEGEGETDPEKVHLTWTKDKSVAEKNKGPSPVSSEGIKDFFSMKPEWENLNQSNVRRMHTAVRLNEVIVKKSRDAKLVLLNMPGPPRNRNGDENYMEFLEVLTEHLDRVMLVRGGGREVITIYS
# Dynein transport – dynein cargo transport inhibition | 3617.4 mouse cells, GR-EGFP nuclear translocation imaging; test concentration mostly 20 µM; stimulated with dexamethasone, 1 µM; stronger effect = lower value | z-score, hits read low | 220,000 compounds, 0.47% hits | AID 1381;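 active = plate z-score of nuclear minus cytoplasmic receptor signal below a set negative limit, without overly bright fluorescence or cell loss, cut at about -3.5 in these data, passing the limit was not always enough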;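 also: z-score of nuclear minus cytoplasmic ring GR-EGFP intensity difference per well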
#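 Buffer or medium: tetracycline-free induction medium containing charcoal-stripped FBS / Reagent: dexamethasone agonist, 1.0 µM final, for 30 min / Technique: automated 10x imaging of fixed Hoechst-stained cells / Times: induction 48 h, compound 1 h, agonist 30 min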
# V-ATPase pHluor – regulators of yeast V-ATPase proton transport; S. cerevisiae, pHLuorin cytosolic pH fluorescence; response, % at 10 µM; 350,000 compounds, 0.37% hits; AID 504577; in the data active = response mostly above about 7.3%, no sharp cut-off; inactive = mostly below about 5.4%; also: actives read high
# p-CIP stab down – lowers stability of the mouse p/CIP coactivator protein | Q05BA5 | F442A p/CIP-EGFP cells, EGFP fluorescence, 16 h | decrease of EGFP signal, % at 10 µM | 290,000 compounds, 0.01% hits;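 active = EGFP signal decrease of at least 30% at 10 µM or well 3 SD below plate mean, unless failing retest; inactive = the rest, including hits failing retest or dose response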
# ABCB6 inh 2 – inhibitors of human ABC transporter ABCB6; Q9NP58; K562-ABCB6 porphyrin accumulation, flow cytometry, 1 h; stronger effect = lower value; fluorescence ratio to DMSO, % at 10 µM; 360,000 compounds, 0.19% hits; AID 602162;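 active = fluorescence ratio to DMSO below 75%, the collection mean minus 3 SD; inconclusive = too few cells collected in the well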;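 also: signal is porphyrin accumulated inside mitochondria; lower ratio means ABCB6 inhibition with less porphyrin fluorescence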
# KCC2 secondary – KCC2 (human) modulation, secondary assay; shares compounds with Cl transport mod; HEK293-KCC2, thallium flux, FluoZin2 fluorescence; stronger effect = higher value; normalised thallium flux (F/F0 slope) at 10 µM; 3,700 compounds, 15% hits;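 active = thallium flux slope above the same plate's solvent-only control mean plus 3 SD; inconclusive = the two replicate wells disagree; inactive = no significant difference from solvent-only control wells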
# KCC2 bumet counter – thallium flux persisting under bumetanide in KCC2 cells, counter-screen secondary assay | 3,700 compounds, 49% hits | normalized thallium flux at 10 µM | HEK293-KCC2 + bumetanide/ouabain, thallium flux FluoZin2; stronger effect = higher value | shares compounds with Cl transport mod | AID 1714;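 active = thallium entry rate above the same plate's blocked-transporter control wells by more than 3 SD; inconclusive = the two repeat wells disagree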;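 also: raw slope of fluorescence over initial fluorescence between 10 and 20 s after thallium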
# KCC2 secondary2 – KCC2 (human) modulation, second secondary assay | HEK293-KCC2, thallium flux FluoZin2 fluorescence; actives lie on both sides; F/F0 rise rate, 10–20 s post-thallium | normalized thallium flux at 10 µM | shares compounds with Cl transport mod | 3,700 compounds, 23% hits;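 active = thallium flux slope more than 3 SD above or below the plate's solvent-only control mean, mostly below; inconclusive = the two repeat wells disagreed; inactive = no significant shift from solvent-only controls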
# HEK293 Tl flux – parental HEK flux effect, counter-screen. shares compounds with Cl transport mod. 3,700 compounds, 46% hits. thallium flux rate (normalised fluorescence) at 10 µM. HEK293 parental cells, thallium flux FluoZin2, ouabain; baseline-ratio fluorescence slope, 10–20 s after thallium;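 active = thallium flux rate significantly above the same plate's solvent-only control wells, beyond their mean plus 3 SD; inconclusive = the two replicate wells gave conflicting results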
# KCC2 ouabain – confirmation of human KCC2 modulators with ouabain | shares compounds with Cl transport mod | HEK293-KCC2, thallium flux FluoZin2 fluorescence; bidirectional: low = inhibitor, high = activator | raw Tl+ flux slope (below DMSO = inhibition, above = activation) at 10 µM | 3,700 compounds, 48% hits | AID 1717;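 active = thallium flux slope beyond 3 SD from same-plate DMSO control mean in most replicates, usually higher, sometimes lower; inconclusive = repeat tests gave conflicting results; inactive = no significant difference from controls in most replicates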;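 also: slope of initial-normalized fluorescence between seconds 10 and 20 after thallium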
# HEK293 Tl flux2 – acts in parental HEK cells, second KCC2 counter-screen. shares compounds with Cl transport mod. HEK293 parental, thallium flux FluoZin-2 fluorescence slope. thallium flux slope at 10 µM. 3,700 compounds, 33% hits;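 active = thallium flux slope above the same plate's solvent-control mean plus 3 SD in both duplicate wells; inconclusive = duplicate wells that disagreed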;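 also: run without ouabain in cells lacking the KCC2 cotransporter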
# A number is an active result; 0 = inactive; ? = inconclusive; - = not tested or not shown. Only a selection was taken, and hits are over-represented in it overall.
SMILES,Cl transport mod,Dynein transport,V-ATPase pHluor,p-CIP stab down,ABCB6 inh 2,KCC2 secondary,KCC2 bumet counter,KCC2 secondary2,HEK293 Tl flux,KCC2 ouabain,HEK293 Tl flux2
Clc1cc2c(nn1)Nc1ccccc1S2,0,0,0,0,0,-,-,-,-,-,-
Cc1ccc2cc(C)c3nnc(SCc4ccc(C(=O)O)cc4)n3c2c1C,3.1,0,0,0,0,0,0.0087,0,0.011,0,0.013
O=C(COC(=O)c1cc(S(=O)(=O)N2CCOCC2)ccc1O)Nc1ccc2c(c1)OCO2,-,-,0,-,0,-,-,-,-,-,-
Cc1cc(=O)n(Cc2ccc(OC(C)C)cc2)c(=S)[nH]1,-,0,0,0,0,?,0.0153,0,0.0161,?,0
C=CCNC(=O)CC(=O)N/N=C/c1cccc(C)c1,0,0,0,0,0,-,-,-,-,-,-
CC(C)c1ccc(-c2csc(NC(=O)c3cccs3)c2C(=O)O)cc1,20.4,0,0,0,0,0,0.0451,0.0273,0.0214,?,?
CSc1ncc(Cl)c(C(=O)Nc2nnc(SC/C=C/c3ccccc3)s2)n1,28,0,0,0,0,0,0.0818,0.0542,0.0638,0.0657,0.0411
COc1ccc(-c2nc(Cn3c(SCc4ccc(F)cc4)nc4ccncc43)c(C)o2)cc1OC,-3.5,0,0,0,0,0,0,0,?,?,0
Cc1nc(N2CCOCC2)c2c3c(sc2n1)CCC3,14,0,0,0,0,0,0.017,0,0.016,0.032,0.011
O=C1c2ccccc2C(=O)N1c1ncc(Cc2ccc(Cl)cc2)s1,0,0,0,0,0,-,-,-,-,-,-
Cc1ccc2nc(NC(=O)Cn3cc4c(n3)CCCCC4)sc2c1,-2.9,0,0,0,0,0,?,0,?,0,0
COCCNC(C)C(=O)C12CC3CC(CC(C3)C1)C2 (stereo not given),9,0,0,0,0,0,0,0,0,0,0
Cc1ccc(C(=O)NC(=S)Nc2ccc(S(=O)(=O)N(C)c3ccccc3)cc2)cc1,0,0,0,0,0,-,-,-,-,-,-
Cc1ccc(Nc2nc(C)cs2)cc1,0,0,0,0,0,-,-,-,-,-,-
O=S(=O)(NCC1CCCO1)c1cc(Cl)ccc1Cl (stereo not given),0,0,0,0,0,-,-,-,-,-,-
Cc1ccc(NC(=O)CCc2c[nH]c3ccccc23)nc1,-,-,0,0,0,-,-,-,-,-,-
CN(Cc1ccccc1)C(=O)c1cccc(NC(=O)Cc2ccc(NC(=O)C3CCCN(C(=O)C4CCC4)C3)cc2)c1 (stereo not given),-,-,0,-,0,-,-,-,-,-,-
S=c1[nH]nc(COc2ccccc2)n1/N=C/C=C/c1ccco1,16.2,0,0,0,0,0,0.0498,0,0.0118,0.0282,?
CCS(=O)(=O)NCC(c1cccnc1)N1CCN(c2ccc(OC)cc2)CC1 (stereo not given),0,0,0,0,0,-,-,-,-,-,-
